Source: ChEMBL document CHEMBL1149202, “N-Aryl-gamma-lactams as integrin alphavbeta3 antagonists” (Bioorg Med Chem Lett, 2004)

Columns and labels:
Integrin alpha-V/beta-3 = Integrin alpha-V/beta-3 (Homo sapiens, UniProt P05106+P06756); experiment: Binding affinity towards vitronectin receptor (AlphaV-beta3 integrin).; type: protein-complex assay
How it was run: (§1)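 Purified integrin (αvβ3; αIIbβ3) was bead-coupled overnight at 4 °C. Competitive electrochemiluminescent binding used Ru-labelled vitronectin for αvβ3 and Ru-labelled fibrinogen for αIIbβ3, in pH 7.5 Tris buffer with Ca2+, Mg2+, Mn2+, 1% BSA and 0.05% Tween-20, for 2 h at 25 °C. DMSO serial dilutions were used. Nonspecific binding was taken with excess unlabelled ligand or 5 mM EDTA. Ki came from a four-parameter fit, SD of ≥2 determinations.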

[1] = biological target: Integrin alpha-IIb/beta-3 (Homo sapiens, UniProt P05106+P08514); experiment: Affinity for alphaIIb-beta3 integrin; type: protein-complex assay; how it was run: as §1
Chain of Integrin alpha-IIb/beta-3 (P05106 27-788 limits assumed): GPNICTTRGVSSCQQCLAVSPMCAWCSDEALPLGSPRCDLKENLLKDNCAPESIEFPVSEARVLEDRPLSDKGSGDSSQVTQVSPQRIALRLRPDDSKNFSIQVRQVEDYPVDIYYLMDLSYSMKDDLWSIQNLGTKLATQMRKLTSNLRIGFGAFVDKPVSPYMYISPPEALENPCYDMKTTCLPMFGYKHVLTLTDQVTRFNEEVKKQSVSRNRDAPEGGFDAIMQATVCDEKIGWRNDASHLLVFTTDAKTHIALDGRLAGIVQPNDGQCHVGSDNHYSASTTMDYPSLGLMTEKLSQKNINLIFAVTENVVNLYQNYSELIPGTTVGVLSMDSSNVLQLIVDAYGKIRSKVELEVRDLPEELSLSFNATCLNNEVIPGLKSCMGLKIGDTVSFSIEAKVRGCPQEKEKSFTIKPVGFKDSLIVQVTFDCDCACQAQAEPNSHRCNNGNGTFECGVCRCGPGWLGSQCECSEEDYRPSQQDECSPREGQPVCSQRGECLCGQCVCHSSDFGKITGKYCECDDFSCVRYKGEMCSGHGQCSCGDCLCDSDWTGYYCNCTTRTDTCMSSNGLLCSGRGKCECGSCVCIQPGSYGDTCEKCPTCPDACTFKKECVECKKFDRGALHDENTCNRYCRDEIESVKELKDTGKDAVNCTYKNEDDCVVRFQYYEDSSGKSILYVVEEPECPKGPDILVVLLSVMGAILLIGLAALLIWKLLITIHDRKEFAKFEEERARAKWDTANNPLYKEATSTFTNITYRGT
Chain of Integrin alpha-IIb/beta-3 (P08514 32-887 limits assumed): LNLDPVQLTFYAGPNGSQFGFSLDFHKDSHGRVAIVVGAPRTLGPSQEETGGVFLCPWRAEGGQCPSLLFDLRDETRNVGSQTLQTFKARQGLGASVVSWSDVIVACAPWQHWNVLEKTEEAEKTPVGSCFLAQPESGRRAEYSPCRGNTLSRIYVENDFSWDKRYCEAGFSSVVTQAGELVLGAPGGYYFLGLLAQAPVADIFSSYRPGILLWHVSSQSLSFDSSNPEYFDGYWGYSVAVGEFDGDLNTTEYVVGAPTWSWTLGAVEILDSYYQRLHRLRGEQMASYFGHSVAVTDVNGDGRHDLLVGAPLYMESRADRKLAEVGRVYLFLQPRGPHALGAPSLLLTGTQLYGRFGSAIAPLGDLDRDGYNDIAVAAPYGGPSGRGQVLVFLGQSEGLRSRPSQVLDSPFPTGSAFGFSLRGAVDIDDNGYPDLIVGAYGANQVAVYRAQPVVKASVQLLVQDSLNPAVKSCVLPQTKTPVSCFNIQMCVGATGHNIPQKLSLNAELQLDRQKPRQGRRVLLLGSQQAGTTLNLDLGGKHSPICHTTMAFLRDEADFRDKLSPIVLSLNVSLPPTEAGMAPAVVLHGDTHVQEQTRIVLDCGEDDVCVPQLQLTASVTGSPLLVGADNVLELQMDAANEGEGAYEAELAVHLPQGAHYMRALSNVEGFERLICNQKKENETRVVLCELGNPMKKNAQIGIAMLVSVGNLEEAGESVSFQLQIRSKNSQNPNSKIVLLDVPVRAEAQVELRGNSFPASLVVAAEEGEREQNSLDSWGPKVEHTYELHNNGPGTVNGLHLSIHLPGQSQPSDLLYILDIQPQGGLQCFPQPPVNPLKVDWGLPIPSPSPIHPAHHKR
Chain of Integrin alpha-IIb/beta-3 (P08514 891-1039 limits assumed): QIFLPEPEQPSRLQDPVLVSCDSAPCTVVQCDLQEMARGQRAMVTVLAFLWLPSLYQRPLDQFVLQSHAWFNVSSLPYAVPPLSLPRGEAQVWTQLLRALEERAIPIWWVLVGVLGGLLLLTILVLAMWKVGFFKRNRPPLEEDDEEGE

Chain of Integrin alpha-V/beta-3 (P05106 27-788 limits assumed): as the sequence (P05106 27-788 limits assumed) above
Chain of Integrin alpha-V/beta-3 (P06756 31-889 limits assumed): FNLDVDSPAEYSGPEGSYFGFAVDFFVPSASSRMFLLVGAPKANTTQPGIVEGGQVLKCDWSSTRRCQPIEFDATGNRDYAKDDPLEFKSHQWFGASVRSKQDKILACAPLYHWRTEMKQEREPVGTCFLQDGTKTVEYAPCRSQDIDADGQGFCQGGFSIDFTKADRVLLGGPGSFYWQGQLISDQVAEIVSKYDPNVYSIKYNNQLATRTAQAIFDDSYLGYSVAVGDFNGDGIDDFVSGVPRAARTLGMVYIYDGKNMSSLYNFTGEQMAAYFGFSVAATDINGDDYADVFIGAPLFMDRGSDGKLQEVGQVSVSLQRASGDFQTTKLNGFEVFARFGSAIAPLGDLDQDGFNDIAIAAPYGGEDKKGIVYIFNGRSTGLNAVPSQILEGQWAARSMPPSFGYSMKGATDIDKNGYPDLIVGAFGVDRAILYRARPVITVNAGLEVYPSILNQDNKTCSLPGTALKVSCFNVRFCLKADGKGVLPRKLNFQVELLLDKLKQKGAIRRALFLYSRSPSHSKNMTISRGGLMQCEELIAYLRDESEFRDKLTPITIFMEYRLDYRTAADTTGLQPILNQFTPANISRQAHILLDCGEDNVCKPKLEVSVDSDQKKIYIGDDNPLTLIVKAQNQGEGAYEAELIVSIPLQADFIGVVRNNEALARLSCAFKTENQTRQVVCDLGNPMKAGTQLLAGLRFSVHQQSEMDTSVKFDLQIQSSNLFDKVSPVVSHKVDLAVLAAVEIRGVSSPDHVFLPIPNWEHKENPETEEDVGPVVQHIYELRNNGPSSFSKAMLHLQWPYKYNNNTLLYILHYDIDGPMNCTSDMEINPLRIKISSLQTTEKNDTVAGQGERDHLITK
Chain of Integrin alpha-V/beta-3 (P06756 891-1048 limits assumed): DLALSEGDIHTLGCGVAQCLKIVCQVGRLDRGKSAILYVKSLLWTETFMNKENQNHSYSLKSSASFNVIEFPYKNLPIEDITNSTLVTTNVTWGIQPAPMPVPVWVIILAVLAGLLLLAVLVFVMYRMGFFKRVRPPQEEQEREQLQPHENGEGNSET

| SMILES | Ki (Integrin alpha-V/beta-3) | Ki [1] |
| --- | --- | --- |
| O=C(O)CC(NC(=O)C1CC(=O)N(c2cccc(NC3=NCCN3)c2)C1)c1cccnc1 (stereo not drawn) | 5.1 nM |  |
| NC(N)=Nc1ccc(Cl)c(N2CC(C(=O)NC(CC(=O)O)c3cccnc3)CC2=O)c1 (stereo not drawn) | 52.7 nM |  |
| NC(N)=Nc1ccc(F)c(N2CC(C(=O)NC(CC(=O)O)c3cccnc3)CC2=O)c1 (stereo not drawn) | 2.9 nM |  |
| O=C(O)C[C@H](NC(=O)[C@H]1CC(=O)N(c2cccc(NC(=O)NCc3ccccc3)c2)C1)c1cccc(F)c1 | > 1000 nM | > 25 µM |
| O=C(O)C[C@@H](NC(=O)[C@@H]1CC(=O)N(c2cccc(NC3=NCCCN3)c2)C1)c1ccc2c(c1)OCO2 | 7.3 nM | > 25 µM |
| O=C(O)CC(NC(=O)C1CC(=O)N(c2cccc(NC3=NCCCN3)c2)C1)c1cccnc1 (stereo not drawn) | 1.4 nM |  |
| O=C(O)C[C@@H](NC(=O)[C@@H]1CC(=O)N(c2cccc(NC(=O)NCc3ccccc3)c2)C1)c1cccc(F)c1 | 154 nM | > 25 µM |
| O=C(O)C[C@H](NC(=O)[C@@H]1CC(=O)N(c2cccc(NC3=NCCCN3)c2)C1)c1ccc2c(c1)OCO2 | 0.1 nM | 2.1 µM |
| O=C(O)CC(NC(=O)C1CC(=O)N(c2cccc(NC(=O)NCc3ccccc3)c2)C1)c1cccnc1 (stereo not drawn) | 10.4 nM |  |
| O=C(O)CC(NC(=O)C1CC(=O)N(c2cccc(NC(=O)NCc3ccccc3)c2)C1)c1ccccc1 (stereo not drawn) | 70.9 nM |  |
| O=C(O)CC(NC(=O)C1CC(=O)N(c2cccc(NC3=NCCCN3)c2)C1)c1ccc2c(c1)OCO2 (stereo not drawn) | 0.7 nM |  |
| O=C(O)C[C@@H](NC(=O)[C@H]1CC(=O)N(c2cccc(NC(=O)NCc3ccccc3)c2)C1)c1cccc(F)c1 | > 1000 nM | > 25 µM |
| O=C(O)CC(NC(=O)C1CC(=O)N(c2cccc(NC(=O)NCc3ccccc3)c2)C1)c1cccc(F)c1 (stereo not drawn) | 11.1 nM |  |
| O=C(O)CC(NC(=O)C1CC(=O)N(c2cc(NC3=NCCCN3)ccc2F)C1)c1ccc2c(c1)OCO2 (stereo not drawn) | 0.5 nM |  |
| O=C(O)CC(NC(=O)C1CC(=O)N(c2cccc(NC(=O)NCc3ccccc3)c2)C1)c1ccc2c(c1)OCO2 (stereo not drawn) | 2.4 nM |  |
| N=C(N)Nc1cccc(N2CC(C(=O)NC(CC(=O)O)c3cccnc3)CC2=O)c1 (stereo not drawn) | 16.6 nM |  |
| O=C(O)C[C@H](NC(=O)[C@@H]1CC(=O)N(c2cccc(NC(=O)NCc3ccccc3)c2)C1)c1cccc(F)c1 | 10 nM | > 25 µM |
